Source: PubChem
TRPC4 block: TRPC4 (mouse) channel inhibition; 300,000 compounds, 0.39% hits; HEK293 TRPC4beta/mu-opioid, DAMGO-evoked Fluo4 calcium flux; hits give low values; AID 2247; Q9QUQ5; B-score at 10 µM;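 active means B-score over 3 SD under the library average, no early fluorescence shift, positive overall ratio signal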
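Material: HEK293 cells with stable TRPC4beta plus mu-opioid receptor expression; probe or stimulus: DAMGO in two steps, submaximal then maximal; technique: Fluo4 calcium fluorescence by kinetic imaging, 5 s 1 Hz baseline; measure: integrated fluorescence ratio relative to baseline, converted to per-well B score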
TRPC4 PAM: TRPC4 (mouse) allosteric potentiation; Q9QUQ5; HEK293 TRPC4beta/mu-opioid, DAMGO EC20, Fluo-4 Ca2+ flux; hits give high values; B-score at 10 µM; 310,000 compounds, 0.42% hits;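 active means B-score of calcium response area above 5 SD of library B-scores, with initial fluorescence ratio within 5 SD of library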
TRPC6 inh: mouse TRPC6 channel inhibition. AID 2553. HEK293-TRPC6, membrane potential dye, ACh-evoked depolarization; hits give low values. Q61143. 310,000 compounds, 1.1% hits. B-score at 10 µM;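 active means B-score under library mean minus 3 SD, initial fluorescence not abnormally high, positive integrated signal ratio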;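 further: B-score derived from integrated fluorescence ratio over the kinetic read; more negative B-score means stronger inhibition of depolarization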
TRPC4 act: opens the mouse TRPC4 cation channel; Q9QUQ5; HEK293 TRPC4beta/mu-opioid, Fluo4 calcium fluorescence; hits give high values; B-score at 10 µM; 310,000 compounds, 0.49% hits; AID 2237;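 active means B-score above 5 SD of library B-scores, and initial fluorescence ratio not above library mean plus 5 SD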;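 further: positive B-score marks a calcium rise read as TRPC4 activation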
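System: HEK293 cells stably co-expressing mouse TRPC4beta and mu-opioid receptor; Schedule: Fluo4 dye loading 45 min at room temperature, 110 s recording; Detection: Fluo4 fluorescence, kinetic; Evaluation: B-scored integrated calcium fluorescence ratio; Controls: buffer (low) and maximal DAMGO (high).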
TRPC6 act: activators of mouse TRPC6 channel. Q61143. HEK293-TRPC6 membrane potential dye fluorescence; hits give high values. B-score at 10 µM. 310,000 compounds, 0.13% hits;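 active means B-score of the integrated fluorescence ratio above library mean plus 3 SD, and starting fluorescence ratio within library mean plus 5 SD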;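 further: higher score means more depolarization so channel activation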
Of the large screens only hits and unclear results are named; the others gave an inactive call. A selection: hits, their analogues and other compounds. The true share with any hit is near 2.3%.

C#Cc1cccc(C(=O)N2CCCC(C(=O)c3ccc(OC)cc3C)C2)c1 (stereo not drawn)	none
O=C1CCCCCN1CP(=O)(O)CN1CCCCCC1=O	none
CCOC(=O)c1cn(CC#N)c2cc(F)c(F)cc2c1=O	none
CC1(C)CC(=O)c2cc(C(=O)NCc3ccco3)c(=O)n(-c3ccc(Cl)cc3)c2C1	TRPC4 act 121
CCCc1ccc(S(=O)(=O)NCC2CCCN2CC)cc1 (stereo not drawn)	none
CCN1/C(=C/C=C/c2sc3ccccc3[n+]2CC)Sc2ccccc21	TRPC4 act 49
CC1CCN(CCc2nc3cc(NS(=O)(=O)c4ccccc4)ccc3n2C)CC1	none
Cc1ccccc1OCC(=O)Nc1cc(S(=O)(=O)N2CCCCC2)ccc1N1CCN(C)CC1	TRPC4 act 84
O=C(CCl)Nc1cc2[nH]c(=O)[nH]c2cc1Br	none
CCOC(=O)C1(CCOc2ccccc2)CCN(Cc2cccc(OC)c2OC)CC1	TRPC4 act 74
S=C1NC(c2ccccc2)=NCN1c1ccc(Cl)cc1	TRPC4 PAM 10
O=C(Nc1ccccc1)C1=C[C@H](c2ccccc2)C[C@H](OCc2ccc(CO)cc2)O1	TRPC4 PAM 12
CCOC(=O)C1(CCOC)CCN(C(C)CCc2ccc(OC)cc2)CC1 (stereo not drawn)	TRPC4 block -7
CN(C)CCN(C(=O)c1ccc(C(=O)c2ccccc2)cc1)c1nc2cc3c(cc2s1)OCO3	none
CN1CCCN(Cc2cccc3ccccc23)CC1	TRPC4 PAM 23
CC(=O)Nc1ccc(Nc2cc(C(C)C)nc3c(-c4ccccc4)c(C)nn23)cc1	none
CCCC/C(O)=C1\C(=O)CC(C)(C)CC1=Nc1ccc(OC)cc1	TRPC4 PAM 12
COc1ccc2sc(N(CCCN(C)C)C(=O)c3ccc(S(=O)(=O)N4CCCc5ccccc54)cc3)nc2c1	TRPC4 PAM 18
CCOC(=O)CSc1nc2c(sc(=S)n2Cc2ccco2)c(=O)n1-c1ccccc1	TRPC4 block -6
O=C(CN1CCN(S(=O)(=O)N2CCCCC2)CC1)Nc1ccc(Cl)c(Cl)c1	none
CCSc1ncccc1-c1nc2ccccc2[nH]1	TRPC4 block -7
CC(SCc1ccccc1)C(=O)NCc1ccccn1 (stereo not drawn)	TRPC4 PAM 10
CCOC(=O)Cn1c2c(c(=N)c3c1CCC3)CCC2	none
Cc1csc2c(N3CCN(C(=O)Nc4ccc(OC(F)(F)F)cc4)CC3)ncnc12	TRPC4 act 98
CC(C)(C)c1cc(C(=O)NNc2cc(C(F)(F)F)ccc2Cl)n(Cc2ccccc2)n1	none
CCOC(=O)c1c(NC(=O)C(C)Sc2nnc(C)c(=O)[nH]2)sc2c1CCCC2 (stereo not drawn)	TRPC4 block -6
COc1ccc(Cn2c(=N)c(C(=O)NC3CCCCC3)cc3c(=O)n4ccccc4nc32)cc1	none
Cc1ccc(NC(=O)CCC(=O)N/N=C/c2cccs2)cc1	none
Cc1ccc(S(=O)(=O)N2CCC(N3CCN(C)CC3)CC2)cc1Cl	TRPC4 PAM 35
O=C1NC(c2ccccc2)=C(c2nc3ccccc3s2)C(c2ccc(F)cc2)N1 (stereo not drawn)	TRPC4 PAM 11
CCN(CC)CCn1c(=N)n(CCO)c2ccccc21	none
CCOC(=O)C1(Cc2ccccc2)CCN(Cc2cccn2-c2cccnc2)CC1	TRPC4 act 45
CN(CC(=O)Nc1c(Cl)cccc1Cl)C(=O)c1n[nH]c2ccccc12	none
COc1cc(=O)n2c(-c3ccccc3)csc2n1	TRPC4 block -7
CCCN(CCC)C(=O)Cc1coc2ccc3ccccc3c12	TRPC4 PAM 10
COc1ccc(C(=O)NNC(=O)CN2CCC(n3nnc4cc(C)ccc43)CC2)cc1	TRPC4 PAM 16
CCN(CC)c1ccc(C(=O)OCC(=O)NC(C)(C)C)cc1	none
CCOC(=O)Cn1c2c(c(=N)c3ccccc31)CCC2	none
COc1ccccc1NC(=S)NCc1ccc2c(c1)OCO2	none
Cc1nn(C(=O)c2cccc([N+](=O)[O-])c2)c(C)c1Sc1ccccc1	TRPC4 block -6
CC(C)Cn1c(-c2csc(C(C)C)c2)n[nH]c1=S	TRPC4 PAM 13
CC(C)(C)C(=O)NC(=S)NNC(=O)c1ccncc1	none
COc1cc(CN2CCCC(C(=O)Nc3ccccc3Oc3cccnc3)C2)ccc1F (stereo not drawn)	none
COc1ccc(OC)c(CCNC(=O)CC2(CC3=NS(=O)(=O)c4ccccc4N3)CCCC2)c1	none
COc1ccc(N2CCN(C(=O)c3ccc(N(C)S(=O)(=O)c4ccc(OC)cc4)cc3)CC2)cc1	none
O=c1[nH]c2ccccc2c(O)c1-c1ccccc1	none
N#Cc1ccc(/C=C/C(=O)c2ccco2)cc1	none
CC(C)CN1CCC(=O)N([C@H](CSc2ccc(Br)cc2)Cc2ccccc2)CC1	none
O=[N+]([O-])c1cccc(CNC2CCCCCC2)c1	none
COC(=O)N/N=C/c1cn(Cc2ccc(F)cc2)c2ccccc12	none
CCCc1ccc(C(=O)Cn2nc(C(=O)O)c3ccccc3c2=O)cc1	none
O=C(NC(=S)Nc1ccccc1)c1ccc(Br)o1	none
c1ccc2c(N3CCCCC3)nc(N3CCCC3)nc2c1	none
CC1CCCN(C(=O)COC(=O)CNS(=O)(=O)c2ccc3ccccc3c2)C1 (stereo not drawn)	none
CCCc1nc2ccccc2n1Cc1ccccc1OC	TRPC4 block -7
O=c1c2cc(Cl)ccc2nc(-c2ccc([N+](=O)[O-])cc2)n1O	TRPC4 act 45
CCCNC(=O)OCCC12CC3CC(CC(C3)C1)C2	TRPC4 PAM 10
CC1(c2ccc(OC(F)F)cc2)NC(=O)N(CC(=O)Nc2ccccc2)C1=O (stereo not drawn)	TRPC4 act 68
Cc1cccc(OCC(=O)NCC(=O)N/N=C/c2cc(Br)cc(Br)c2O)c1	none
Nc1cnccc1Oc1cccc(C(F)(F)F)c1	none
CC1=CC(=O)C(C(C)C)=C/C1=N/OS(=O)(=O)c1ccccc1	TRPC4 PAM 21
COC(=O)C1=C(CCc2ccccc2)NC(=O)NC1c1ccc(Cl)cc1 (stereo not drawn)	TRPC4 PAM 29
COc1ccc(C(c2nnnn2C2CCCC2)N2CCN(c3ccccc3)CC2)cc1 (stereo not drawn)	TRPC4 block -6
Cc1c(C(=O)N2CCC(C(N)=O)CC2)oc2ccc(Br)cc12	none
